Source: ChEMBL document CHEMBL1126655, “Synthesis and antiviral activity of novel isonucleoside analogs” (J Med Chem, 1993)

What was measured:
Human alphaherpesvirus 3 = assay: Antiviral activity against Varicella zoster virus (Ellen strain); format: functional; settings: read-out: ID50 (the source's name)
In short: (§1)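 WI-38 monolayers were infected, with virus adsorbed for 1–2 h. They were then overlaid with EMEM maintenance medium (1% carboxymethyl cellulose, 2.5% FBS) containing duplicate drug dilutions. Monolayers were stained after 4–6 days at 37 °C. ID50 was taken as the concentration giving 50% plaque reduction versus virus controls. Titrations were done in duplicate.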

Human alphaherpesvirus 1 [1] = assay: Antiviral activity against Herpes simplex virus-1 (Schooler strain); format: functional; settings: read-out: ID50 (the source's name); in short: as §1
Human betaherpesvirus 5 = assay: Antiviral activity against Human cytomegalovirus (AD169 strain); format: functional; settings: read-out: ID50 (the source's name); in short: as §1
[2] = Antiviral activity against Herpes simplex virus-1 (KOS strain); format: functional; settings: Human alphaherpesvirus 1; read-out: ID50 (the source's name); in short: as §1
Mus musculus [3] = assay: Number of survivors against Herpes simplex virus type-2 infection in mice at 100 mg/kg/day out of total 10 tested; format: functional
In short: (§2)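 Female Swiss-Webster mice (20–23 g, 10 per group) were infected ip with 10^6 PFU HSV-2 Curtis in 0.3% BSA-PBS. Dosing was sc twice daily in PBS from 1 h postinfection for 5 days. Survival was recorded over 21 days. Mean day of death was computed for dead mice and compared with placebo-treated infected controls by Student's t-test.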

Human alphaherpesvirus 1 [4] = assay: Antiviral activity against Herpes simplex virus-1 (Schooler); format: functional; settings: read-out: ID50 (the source's name); in short: as §1
Mus musculus [5] = assay: Protective dose against Herpes simplex virus type type -1 infection in mice at 200 mg/kg; format: functional; settings: read-out: PD50
In short: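 Female Swiss-Webster mice (20–23 g), 10 per group, infected intraperitoneally with 10^3 PFU HSV-1 strain Schooler (Vero freeze-thaw extract) in 0.3% BSA-PBS. Subcutaneous dosing in PBS twice daily from 1 h postinfection for 5 days, 12.5–200 mg/kg/day. Survival scored over 21 days; PD50 from survival by probit analysis.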

Mus musculus [6] = assay: Number of survivors against Herpes simplex virus type-1 infection in mice at 200 mg/kg/day out of total 10 tested; format: functional
In short: (§3)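 Female Swiss-Webster mice (20–23 g, 10 per group) were infected ip with 10^3 PFU HSV-1 Schooler in 0.3% BSA-PBS. Drug was given sc twice daily in PBS, starting 1 h postinfection, for 5 days. Survival was followed for 21 days. Mean day of death of dead animals was compared with placebo-treated infected controls by Student's t-test.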

Vaccinia virus = assay: Antiviral activity against vaccinia virus (CL strain); format: functional; settings: Orthopoxvirus vaccinia; read-out: ID50 (the source's name)
Mus musculus [7] = assay: Number of survivors against Herpes simplex virus type-2 infection in mice at 200 mg/kg/day out of total 10 tested; format: functional; in short: as §2
Mus musculus [8] = assay: Number of survivors against Herpes simplex virus type-1 infection in mice at 25 mg/kg/day out of total 10 tested; format: functional; in short: as §3
Human alphaherpesvirus 2 = assay: Antiviral activity against Herpes simplex virus-2 (thymidine kinase deficient strains isolated as BVaraU resistant mutants of HSV-1 (KOS)); format: functional; settings: read-out: ID50 (the source's name)
Mus musculus [9] = assay: Day of death in lethal test against herpes simplex virus type-2 at 12.5 mg/kg/day; format: ADME, organism-based; settings: in vivo; in short: as §2
Mus musculus [10] = assay: Day of death in lethal test against herpes simplex virus type-1 at 150 mg/kg/day; format: functional; in short: as §3
Mus musculus [11] = assay: Number of survivors against Herpes simplex virus type-2 infection in mice at 12.5 mg/kg/day out of total 10 tested; format: functional; in short: as §2
Human alphaherpesvirus 1 [12] = assay: Antiviral activity against Herpes simplex virus-1 (thymidine kinase deficient strains isolated as BVaraU resistant mutants of HSV-1 (KOS)); format: functional; settings: read-out: ID50 (the source's name); in short: as §1
Mus musculus [13] = assay: Day of death in lethal test against herpes simplex virus type-1 at 25 mg/kg/day; format: ADME, organism-based; settings: in vivo; in short: as §3
Mus musculus [14] = assay: Number of survivors against Herpes simplex virus type-1 infection in mice at 100 mg/kg/day out of total 10 tested; format: functional; in short: as §3
Mus musculus [15] = assay: Day of death in lethal test against herpes simplex virus type-2 at 100 mg/kg/day; format: ADME, organism-based; settings: in vivo; in short: as §2
Mus musculus [16] = assay: Protective dose against Herpes simplex virus type type -2 infection in mice at 200 mg/kg; format: functional; settings: read-out: PD50
In short: (§4)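 Female Swiss-Webster mice (20–23 g), 10 per group, infected intraperitoneally with 10^6 PFU HSV-2 strain Curtis (Vero freeze-thaw extract) in 0.3% BSA-PBS. Drug given subcutaneously in PBS twice daily from 1 h postinfection for 5 days, doses 12.5–200 mg/kg/day. Survival followed 21 days; PD50 by probit analysis; mean day of death by Student's t-test versus placebo.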

Mus musculus [17] = assay: Day of death in lethal test against herpes simplex virus type-1 at 50 mg/kg/day; format: ADME, organism-based; settings: in vivo; in short: as §3
WI-38 [18] = assay: Tested for growth inhibition againstWI-38 cells; format: functional; settings: Homo sapiens, read-out: ID50 (the source's name)
In short: (§5)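 WI-38 cells seeded at 1.2 × 10^6 per well, incubated overnight at 37 °C, then refed with growth medium (EMEM, 10% FBS) holding serial drug dilutions or none, for 3 more days at 37 °C. Quadruplicate cultures per concentration trypsinized and counted daily for viable cells by trypan blue exclusion.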

Mus musculus [19] = assay: Day of death in lethal test against herpes simplex virus type-2 at 50 mg/kg/day; format: ADME, organism-based; settings: in vivo; in short: as §2
Mus musculus [20] = assay: Day of death in lethal test against herpes simplex virus type-1 at 100 mg/kg/day; format: ADME, organism-based; settings: in vivo; in short: as §3
Mus musculus [21] = assay: Day of death in lethal test against herpes simplex virus type-1 at 12.5 mg/kg/day; format: ADME, organism-based; settings: in vivo; in short: as §3
Mus musculus [22] = assay: Number of survivors against Herpes simplex virus type-1 infection in mice at 150 mg/kg/day out of total 10 tested; format: ADME, organism-based; settings: in vivo; in short: as §3
Mus musculus [23] = assay: Day of death in lethal test against herpes simplex virus type-2 at 25 mg/kg/day; format: ADME, organism-based; settings: in vivo; in short: as §2
Mus musculus [24] = assay: Number of survivors against Herpes simplex virus type-2 infection in mice at 25 mg/kg/day out of total 10 tested; format: functional; in short: as §4
WI-38 [25] = assay: Tested for growth inhibition against WI-38 cells; format: functional; settings: Homo sapiens, read-out: ID50 (the source's name); in short: as §5

For `O=c1[nH]c(=O)n([C@@H]2CO[C@H](CO)[C@H]2CO)cc1I`, which IC50 (Human alphaherpesvirus 3) is on record?
Its IC50 is 70 µM.

What about the IC50 (Human alphaherpesvirus 1 [1]) of the same compound?
Its IC50 is 140 µM.

And the IC50 (Human betaherpesvirus 5)?
Its IC50 is over 270 µM.

For `Nc1nc(O)c2ncn([C@@H]3CO[C@H](CO)[C@H]3CO)c2n1`, which IC50 [2] is on record?
Its IC50 is 7 µM.

What about the No. of survivors (Mus musculus [3]) of the same compound?
The No. of survivors was 6.

And the IC50 (Human alphaherpesvirus 1 [4])?
The IC50 was 18 µM.

And the ED50 (Mus musculus [5])?
The ED50 was 84 mg/kg/day.

And the No. of survivors (Mus musculus [6])?
Its No. of survivors is 9.

And the IC50 (Vaccinia virus)?
The IC50 was over 360 µM.

And the No. of survivors (Mus musculus [7])?
The No. of survivors was 9.

And the No. of survivors (Mus musculus [8])?
Its No. of survivors is 2.

And the IC50 (Human alphaherpesvirus 3)?
Its IC50 is 40 µM.

And the IC50 (Human alphaherpesvirus 2)?
Its IC50 is 180 µM.

What about the IC50 (Human betaherpesvirus 5) of the same compound?
Its IC50 is over 360 µM.

What about the “Mean day of death” value (Mus musculus [9]) of the same compound?
The value was 10.3.

And the “Mean day of death” value (Mus musculus [10])?
The value was 12.3.

What about the No. of survivors (Mus musculus [11]) of the same compound?
The No. of survivors was 0.

And the IC50 (Human alphaherpesvirus 1 [12])?
Its IC50 is 180 µM.

And the “Mean day of death” value (Mus musculus [13])?
The value was 9.1.

What about the No. of survivors (Mus musculus [14]) of the same compound?
The No. of survivors was 6.

What about the “Mean day of death” value (Mus musculus [15]) of the same compound?
The value was 12.2.

What about the ED50 (Mus musculus [16]) of the same compound?
Its ED50 is 52 mg/kg/day.

What about the “Mean day of death” value (Mus musculus [17]) of the same compound?
Its value is 10.1.

And the IC50 (WI-38 [18])?
Its IC50 is over 700 µM.

What about the “Mean day of death” value (Mus musculus [19]) of the same compound?
Its value is 10.9.

What about the “Mean day of death” value (Mus musculus [20]) of the same compound?
The value was 14.7.

What about the “Mean day of death” value (Mus musculus [21]) of the same compound?
Its value is 9.6.

And the No. of survivors (Mus musculus [22])?
Its No. of survivors is 7.

What about the “Mean day of death” value (Mus musculus [23]) of the same compound?
Its value is 12.5.

And the No. of survivors (Mus musculus [24])?
The No. of survivors was 6.

With `Nc1nc(=O)n([C@@H]2CO[C@H](CO)[C@H]2CO)cc1I` as the compound, how does the IC50 (Human alphaherpesvirus 3) read?
Its IC50 is 14 µM.

What about the IC50 (Human alphaherpesvirus 1 [1]) of the same compound?
Its IC50 is 140 µM.

What about the IC50 (Human betaherpesvirus 5) of the same compound?
Its IC50 is over 270 µM.

Which IC50 [2] does the source give for `Nc1ncnc2c1ncn2[C@@H]1CO[C@H](CO)[C@H]1CO` here?
Its IC50 is 4 µM.

What about the IC50 (Vaccinia virus) of the same compound?
The IC50 was 20 µM.

And the IC50 (Human alphaherpesvirus 3)?
Its IC50 is 4 µM.

And the IC50 (Human alphaherpesvirus 1 [1])?
Its IC50 is 8 µM.

What about the IC50 (Human alphaherpesvirus 2) of the same compound?
Its IC50 is 4 µM.

What about the IC50 (Human betaherpesvirus 5) of the same compound?
The IC50 was 4 µM.

And the IC50 (Human alphaherpesvirus 1 [12])?
Its IC50 is 8 µM.

And the IC50 (WI-38 [25])?
Its IC50 is 90 µM.

For `Cc1cn([C@@H]2CO[C@H](CO)[C@H]2CO)c(=O)[nH]c1=O`, which IC50 [2] is on record?
The IC50 was 8 µM.

And the IC50 (Human alphaherpesvirus 3)?
Its IC50 is 20 µM.

And the IC50 (Human alphaherpesvirus 1 [1])?
Its IC50 is 4 µM.

And the IC50 (Human betaherpesvirus 5)?
Its IC50 is over 400 µM.

And the IC50 (Human alphaherpesvirus 1 [12])?
The IC50 was over 400 µM.
